From PubChem
HTR5A inv ag: HTR5A inverse agonism, opioid heterodimer counter-screen. P47898. HTR5A cell line, luminescence. inhibition, % at 9.3 µM. 0.083% of 340,000 active. AID 504634; in the data active means inhibition mostly above about 23%, no sharp cut-off; inactive means mostly below about 18%;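 further: 0% = cells with DMSO and 100% = no-cell wells with DMSO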
Target sequence (P47898 whole entry, looked up): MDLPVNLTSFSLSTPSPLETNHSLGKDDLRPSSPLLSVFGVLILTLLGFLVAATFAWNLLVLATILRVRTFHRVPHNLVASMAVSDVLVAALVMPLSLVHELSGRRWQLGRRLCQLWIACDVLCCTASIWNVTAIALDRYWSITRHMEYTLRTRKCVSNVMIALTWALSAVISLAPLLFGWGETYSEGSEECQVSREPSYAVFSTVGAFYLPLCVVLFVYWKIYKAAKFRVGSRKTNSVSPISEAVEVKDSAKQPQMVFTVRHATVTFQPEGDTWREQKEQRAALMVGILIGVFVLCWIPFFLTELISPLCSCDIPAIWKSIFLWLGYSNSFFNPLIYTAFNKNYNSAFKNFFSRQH
Hep lipid drop: modulators of hepatic lipid droplet formation. AML12 mouse hepatocytes, oleate lipid droplets, BODIPY imaging. inhibition, % at 6.5 µM. 0.4% of 240,000 active. AID 1656;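 active means lipid droplet intensity inhibited by at least 50%, with more than 500 cells counted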
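Material – mouse AML12 hepatocyte cell line, fixed after treatment · Compound dosing – one dose, 6.5 µM compound · Times – compound with oleate, overnight · Measured by – Image-based BODIPY and DAPI two-channel analysis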
OPRM1-OPRD1 inv: mu-delta opioid heterodimer inverse agonism; cell-based MOR-DOR heterodimer luminescence; 0.21% of 340,000 active; inhibition, % at 9.3 µM; P35372+P41143; in the data active means inhibition above about 22%, passing the limit was not always enough;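 further: 0% = cells with DMSO and 100% = wells without cells with DMSO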
HTR5A ag ctr: counter-screen for OPRM1-OPRD1 agonists: human HTR5A agonism; activation, % at 9.3 µM; P47898; AID 504692; HTR5A agonist assay, luminescence, cell-based; 0.61% of 340,000 active; in the data active means activation mostly above about 9.5%, no sharp cut-off; inactive means mostly below about 7.6%;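 further: 0% = cells with vehicle only and 100% = reference agonist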
MOR-DOR ag: OPRM1-OPRD1 heterodimerization agonism. P35372+P41143. cells, luminescence. activation, % at 9.3 µM. 0.3% of 340,000 active; in the data active means activation above about 18%;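 further: 0% = vehicle-treated cells and 100% = reference agonist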
Active calls of the source: *; · = no result given. Compounds with a hit are over-represented: about 1.4% of the library has one in this group of screens.

SMILES	HTR5A inv ag	Hep lipid drop	OPRM1-OPRD1 inv	HTR5A ag ctr	MOR-DOR ag
CCOC(=O)Cn1cc(C#N)c2cccc(CC)c21	11	-5	3	-4	-1
CCCc1nc2ccc(NC(C)=O)cc2c(=O)n1Cc1ccc(Cl)cc1	-27	-8	-2	10*	0
COc1ccc(/C=N/NC(=O)C(C)Sc2ccccn2)cc1[N+](=O)[O-] (stereo not given)	22	11	16	11*	-3
COC(=O)c1cc(OC)c(OC)cc1NC(=O)c1ccco1	2	·	9	-1	-2
CCn1c(N2CCN(S(=O)(=O)c3ccccc3C(F)(F)F)CC2)nc2ccccc21	-62	·	-12	13*	2
COCCC(=O)Nc1ccc2c(c1)CN(C(=O)c1ccc(CSC)o1)CC2	-41	0	10	11*	-2
CSc1nc2nc(C)c(CCC(=O)OCC(=O)Nc3ccc(F)cc3)c(C)n2n1	-18	·	1	7	0
CC(=O)CSc1ccc(S(=O)(=O)N2CCN(C)CC2)cn1	-4	·	15	1	-4
Cc1noc(C)c1COC(=O)c1ccc2c(c1)S(=O)(=O)c1ccccc1C2=O	-34	·	-39	10*	7
CCCOc1ccc(C(=O)NC(=S)NNC(=O)c2c(-c3ccccc3)noc2C)cc1	44*	-3	46*	-12	-9
CC12CCC(C(=O)N(CSC(=S)N/N=C\c3ccccc3)C1=O)C2(C)C (stereo not given)	-11	5	-4	10*	1
COc1ccc(CCNC(=O)C/C(C)=N/NC(=O)Cc2cccc3ccccc23)cc1OC	-10	10	9	2	-2
Cc1c(C(=O)NCCC2=CCCCC2)sc2ncnc(N3CCCCC3C)c12 (stereo not given)	-44	-22	4	11*	-1
CC(C)(C)c1cc(CCC(=O)NNC(=S)NC(=O)c2ccccc2)cc(C(C)(C)C)c1O	82*	9	68*	-29	-9
COC(=O)c1ccc(CNC(=O)Cn2cnc(C(=O)Nc3ccc(C)c(C)c3)n2)cc1	7	·	19	-2	-4
Cc1cccc2c1-c1sc(C(=O)Nc3cccnc3)cc1CO2	-26	-8	-19	11*	4
O=C(NCCc1c[nH]c2ccccc12)C(=O)NCC1OCCN1S(=O)(=O)c1ccc(Cl)cc1 (stereo not given)	-42	-28	2	3	0
C/C=C(/C)C(=O)O[C@@H]1c2c(ccc3ccc(=O)oc23)OC(C)(C)[C@@H]1OC(=O)/C(C)=C\C	5	-60	-46	-6	8
Cc1c(NC(=O)/C(C#N)=C/c2ccc(-c3ccccc3Cl)o2)c(=O)n(-c2ccccc2)n1C	-44	17	-15	12*	3
Cc1ccc(-c2cc(C(=O)Nc3ccc(S(=O)(=O)Nc4ncccn4)cc3)c3ccccc3n2)cc1	-9	-1	-2	-2	0
Nc1ccc(-c2nc3ncccc3o2)cc1	-8	4	19	2	-4
NC(=O)Oc1cccc(OC(N)=O)c1	10	4	11	-3	-3
CC1CCCN(CCCNC(=O)c2cc3c(s2)-c2ccccc2OC3)C1 (stereo not given)	-43	-10	-10	11*	2
COc1cc(/C=N/N=C(N)N)ccc1OCc1ccc(Cl)cc1	-28	-23	-55	10*	8
COc1cc(C(=O)Nc2nc(-c3ccc(C)cc3)cs2)ccc1OCC(=O)N1CCOCC1	-18	88*	-2	3	0
SMILES	HTR5A inv ag	Hep lipid drop	OPRM1-OPRD1 inv	HTR5A ag ctr	MOR-DOR ag
c1ccc(-c2nc(C3CCCCC3)c3ccccc3n2)cc1	-2	·	-3	13*	0
Cc1cccc(C)c1NC(=O)CN1C(=O)COc2ccccc21	16	-13	6	-1	-1
Cc1cccc(/C=N/Nc2cc(N3CCOCC3)nc(N3CCOCC3)n2)c1	27	130*	-25	6	5
CCOc1cc2[nH]c(=O)n(CCCC(=O)NCc3ccco3)c(=O)c2cc1OCC	-42	·	0	5	0
Cc1ccc2c(c1)c1nnc(SCC(=O)Nc3ccc(N(C)C)cc3)nc1n2CC(=O)O	-48	9	-2	13*	0
CCn1c(=O)c([N+](=O)[O-])c(Cl)c2ccccc21	19	-9	35*	-8	-7
COc1ccc(C2C(O)C(c3c[nH]c4ccccc34)=NN2C(=O)CCl)cc1 (stereo not given)	-150	-23	-320	56*	60*
Cc1ccccc1NC(=S)c1ccc2ccccc2n1	-5	-6	9	2	-2
O=C(N/N=C/c1cc(Cl)ccc1O)c1ccccc1Br	-35	-25	-35	12*	5
O=c1c2c(n3cnnc3n1-c1ccccc1)-c1ccccc1CC21CCCC1	-7	6	18	13*	-4
Cc1ccc(N=Cc2cc(Cc3ccccc3Cl)cc([N+](=O)[O-])c2O)c(O)c1	-12	-19	-77	12*	11
COc1cccc(C(C(=O)NC(C)(C)C)N(CCC(C)C)C(=O)CCC(=O)Nc2cc(C)on2)c1OC (stereo not given)	-11	-6	-6	4	1
O=C(CN1CCOCC1)N/N=C/c1ccc(-c2cccc(Cl)c2Cl)o1	-48	-8	11	2	-2
Cc1ccc2c(c1)C(CCN)C(=O)N2Cc1ccccc1 (stereo not given)	57*	4	65*	-21	-11
COc1ccccc1NS(=O)(=O)c1cccc(NS(=O)(=O)c2cc(C(=O)O)ccc2OC)c1	-19	·	0	5	0
COc1ccc(CCN(C)C(=O)/C=C/c2c(Cl)nc3ccccn23)cc1OC	3	-16	17	-1	-3
COC(=O)CN(c1cc(OC)ccc1OC)S(=O)(=O)c1ccc(OC)c(OC)c1	-17	-10	11	9.2*	-2
CC(C)[C@@H](C(=O)N1CCNCC1)n1cc(CCO)nn1	-3	6	10	-1	-2
O=C(COC(=O)c1ccc2c(c1)C(=O)N(Cc1ccncc1)C2=O)Nc1cccc2ccccc12	-6	1	-5	2	1
CCCCN1C(=O)N(c2nnc(C(C)(C)C)s2)C(O)C1c1ccc(C)cc1 (stereo not given)	-1	11	-57	-5	11
Cc1ccccc1-c1nc(CS(=O)(=O)CC(=O)NCCN2CCCC2)c(C)o1	7	8	6	-2	-1
CC(=O)Nc1ccc(S(=O)(=O)NC(C)C(=O)NCC(c2ccco2)N(C)C)cc1 (stereo not given)	-9	·	2	5	0
N#Cc1cnc(NCc2ccc(Cl)cc2Cl)nc1	-9	14	-8	2	2
Cc1cccc(OCC(=O)NCC(=O)N/N=C/c2ccccc2)c1	-27	25	-8	10*	1
CC(=O)c1ccc(NC(=O)C(C)Sc2nnc3ccccn23)cc1 (stereo not given)	15	·	12	1	-3
CN(C)C(=O)c1ccc(-c2nnc(OCc3nc4ccccc4n3C)c3ccccc23)cc1	0	·	14	-3	-3
CC(NCC(O)COc1ccccc1)C1COc2ccccc2O1 (stereo not given)	-43	-1	-22	12*	5
COc1ccc(NC(=O)c2[nH]c(C)c(C(C)=O)c2C)cc1S(=O)(=O)Nc1ccc(Br)cc1	-2	-2	9	13*	-2
